Test results taken from ChEMBL document CHEMBL4373735, “N-alkyl-hydroxybenzoyl anilide hydroxamates as dual inhibitors of HDAC and HSP90, downregulating IFN-γ induced PD-L1 expression” (Eur J Med Chem, 2020).
The source made the active and inactive calls. The calls are words filed in the database; no cut-off is given here.

What was measured:
NCI-H1975 [1] = test: Cell cycle arrest in human NCI-H1975 cells assessed as increase in accumulation at sub-G1 phase at 0.1 to 3 uM after 48 hrs by propidium iodide/RNase staining based FACScan flow cytometry analysis; format: functional
How it was run: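 H1975 cells seeded at 2.5×10^5/well, left overnight, then exposed to DMSO or compound at several concentrations for 48 h. Washed in PBS, fixed in ice-cold 70% ethanol at -20 °C overnight, stained with propidium iodide 80 ug/ml plus 0.1% Triton X-100 and RNase A 100 ug/ml in PBS. DNA content read by FACScan.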

[2] = target: T1, Histone deacetylase (Homo sapiens) (UniProt Q13547+O15379+Q9UBN7+Q92769+Q9UQL6+Q8WUI4+Q9BY41+Q96DB2+P56524+Q9UKV0+Q969S8); test: Inhibition of HDAC in human H1975 cells assessed as alpha tubulin acetylation after 24 hrs by Western blot analysis; format: cell-based
How it was run: (§1)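 Whole-cell lysates from H1975 cells after 24 h culture with compound at the indicated concentrations. Acetylated α-tubulin and acetylated histone H3 detected by immunoblot: SDS-PAGE, PVDF transfer, primary antibody overnight at 4°C, HRP secondary, ECL. Repeated at least three times.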

Histone deacetylase 2 = Histone deacetylase 2 (Homo sapiens, UniProt Q92769); test: Inhibition of recombinant human GST-tagged HDAC2 (1 to 488 residues) expressed in baculovirus infected sf21 cells using RHK-K(Ac)-AMC as substrate after 60 mins by fluorimetry assay
Histone deacetylase 2, sequence (Q92769 whole entry, the tested form may be a part, canonical isoform): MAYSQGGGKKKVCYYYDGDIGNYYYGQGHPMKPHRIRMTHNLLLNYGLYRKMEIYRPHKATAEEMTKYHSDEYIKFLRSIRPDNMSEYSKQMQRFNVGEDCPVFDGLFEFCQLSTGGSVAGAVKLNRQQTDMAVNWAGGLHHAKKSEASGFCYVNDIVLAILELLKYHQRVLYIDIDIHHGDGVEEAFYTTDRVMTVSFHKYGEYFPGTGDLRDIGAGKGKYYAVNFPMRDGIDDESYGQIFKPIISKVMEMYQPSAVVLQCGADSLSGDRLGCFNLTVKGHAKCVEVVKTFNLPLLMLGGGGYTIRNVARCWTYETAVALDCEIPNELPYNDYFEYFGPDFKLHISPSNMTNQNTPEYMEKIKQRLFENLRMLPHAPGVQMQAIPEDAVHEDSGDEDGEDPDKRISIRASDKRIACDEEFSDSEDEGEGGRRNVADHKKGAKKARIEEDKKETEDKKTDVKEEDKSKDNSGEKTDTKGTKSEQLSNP
How it was run: (§2)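 Isoform assays run by an outside contractor. […] Trichostatin A tested in parallel the same way as control.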

Histone deacetylase 4 = Histone deacetylase 4 (Homo sapiens, UniProt P56524); test: Inhibition of recombinant N-terminal GST-tagged and C-terminal His-tagged human HDAC4 expressed in baculovirus infected insect cells using RHK-K(Ac)-AMC as substrate after 60 mins by fluorimetry analysis; how it was run: as §2
Histone deacetylase 4, sequence (P56524 whole entry, the tested form may be a part): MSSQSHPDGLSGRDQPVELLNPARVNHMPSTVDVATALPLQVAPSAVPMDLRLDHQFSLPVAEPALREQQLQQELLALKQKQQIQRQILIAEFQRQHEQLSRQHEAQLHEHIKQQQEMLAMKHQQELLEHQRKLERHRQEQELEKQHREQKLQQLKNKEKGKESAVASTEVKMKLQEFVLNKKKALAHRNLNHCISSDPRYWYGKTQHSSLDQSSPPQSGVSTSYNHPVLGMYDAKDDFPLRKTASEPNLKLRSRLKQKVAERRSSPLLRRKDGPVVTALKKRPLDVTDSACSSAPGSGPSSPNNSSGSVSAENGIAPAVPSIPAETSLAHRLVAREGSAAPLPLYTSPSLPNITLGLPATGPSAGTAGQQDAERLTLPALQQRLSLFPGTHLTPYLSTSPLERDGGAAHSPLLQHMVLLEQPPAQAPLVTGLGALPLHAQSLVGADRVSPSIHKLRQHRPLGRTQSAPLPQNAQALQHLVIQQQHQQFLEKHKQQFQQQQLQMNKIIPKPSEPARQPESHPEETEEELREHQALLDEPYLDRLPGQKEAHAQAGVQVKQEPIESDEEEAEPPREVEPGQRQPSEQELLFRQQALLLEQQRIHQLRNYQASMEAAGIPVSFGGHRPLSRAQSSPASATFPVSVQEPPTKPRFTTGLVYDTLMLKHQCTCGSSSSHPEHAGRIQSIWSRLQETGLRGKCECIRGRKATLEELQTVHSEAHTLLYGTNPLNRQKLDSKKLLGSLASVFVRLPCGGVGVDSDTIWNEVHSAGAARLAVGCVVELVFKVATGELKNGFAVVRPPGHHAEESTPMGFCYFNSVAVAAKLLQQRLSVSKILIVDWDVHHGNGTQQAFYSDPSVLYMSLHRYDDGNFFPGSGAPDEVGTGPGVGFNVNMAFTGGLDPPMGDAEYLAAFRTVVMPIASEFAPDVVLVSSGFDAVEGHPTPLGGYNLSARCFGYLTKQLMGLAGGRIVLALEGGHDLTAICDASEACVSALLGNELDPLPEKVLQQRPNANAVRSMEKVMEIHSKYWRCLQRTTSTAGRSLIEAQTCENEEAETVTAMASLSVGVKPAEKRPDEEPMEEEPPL

Histone deacetylase 3 = Histone deacetylase 3 (Homo sapiens, UniProt O15379); test: Inhibition of human recombinant full length C-terminal His-tagged HDAC3 (1 to 428 residues) expressed in baculovirus infected insect cells using RHK-K(Ac)-AMC as substrate after 60 mins by fluorimetry analysis; how it was run: as §2
Histone deacetylase 1 = Histone deacetylase 1 (Homo sapiens, UniProt Q13547); test: Inhibition of recombinant full length human FLAG/His-tagged HDAC1 (1 to 482 residues) expressed in baculovirus infected insect cells using RHK-K(Ac)-AMC as substrate measured after 60 mins by fluorimetric assay; how it was run: as §2
Histone deacetylase 1, sequence (Q13547 whole entry, the tested form may be a part): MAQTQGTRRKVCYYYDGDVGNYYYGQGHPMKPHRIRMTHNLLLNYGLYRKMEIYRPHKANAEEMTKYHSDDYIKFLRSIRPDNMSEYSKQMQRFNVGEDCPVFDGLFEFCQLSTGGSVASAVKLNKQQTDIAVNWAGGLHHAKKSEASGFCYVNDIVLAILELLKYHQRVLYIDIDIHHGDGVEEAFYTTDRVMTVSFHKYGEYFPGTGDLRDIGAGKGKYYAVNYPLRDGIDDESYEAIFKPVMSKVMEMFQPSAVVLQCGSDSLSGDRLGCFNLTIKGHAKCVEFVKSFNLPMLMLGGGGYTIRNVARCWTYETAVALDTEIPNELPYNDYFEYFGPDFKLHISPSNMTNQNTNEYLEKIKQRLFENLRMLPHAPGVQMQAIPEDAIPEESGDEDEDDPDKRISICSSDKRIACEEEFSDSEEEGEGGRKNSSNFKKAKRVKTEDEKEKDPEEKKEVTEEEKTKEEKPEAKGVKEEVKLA

[3] = target: Heat shock protein HSP 90-alpha (Homo sapiens, UniProt P07900); test: Inhibition of FITC-geldanamycin binding to recombinant human full-length C-terminal His-tagged HSP90alpha expressed in Escherichia coli after 3 hrs by fluorescence polarization assay
NCI-H1975 [4] = test: cells; format: functional; conditions: Homo sapiens, NCI-H1975, 48 h
NCI-H1975 [5] = test: Induction of apoptosis in human NCI-H1975 cells assessed as activation of gamma H2AX at 0.1 to 3 uM measured after 48 hrs immunoblot analysis; format: functional, cell-based
How it was run: (§3)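 H1975 cells cultured with compound at the indicated concentrations for 48 h, then immunoblotted with the indicated antibodies. Lysis buffer was ice-cold RIPA-type with phosphatase and protease inhibitors, 30 min on ice. Proteins separated on 8-15% SDS-PAGE, transferred to PVDF, primary antibody overnight at 4°C, HRP secondary 1 h at room temperature, ECL detection.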

[6] = target: T1, Histone deacetylase (Homo sapiens); test: Inhibition of HDAC in human H1975 cells assessed as Histone H3 acetylation after 24 hrs by Western blot analysis; format: cell-based; how it was run: as §1
Histone deacetylase 7 = Histone deacetylase 7 (Homo sapiens, UniProt Q8WUI4); test: Inhibition of recombinant human N-terminal GST-tagged HDAC7 (518 to 991 residues) expressed in baculovirus infected insect cells using Boc-K(Ac)-AMC as substrate after 90 mins by fluorimetry analysis; how it was run: as §2
Histone deacetylase 7, sequence (Q8WUI4 whole entry, the tested form may be a part): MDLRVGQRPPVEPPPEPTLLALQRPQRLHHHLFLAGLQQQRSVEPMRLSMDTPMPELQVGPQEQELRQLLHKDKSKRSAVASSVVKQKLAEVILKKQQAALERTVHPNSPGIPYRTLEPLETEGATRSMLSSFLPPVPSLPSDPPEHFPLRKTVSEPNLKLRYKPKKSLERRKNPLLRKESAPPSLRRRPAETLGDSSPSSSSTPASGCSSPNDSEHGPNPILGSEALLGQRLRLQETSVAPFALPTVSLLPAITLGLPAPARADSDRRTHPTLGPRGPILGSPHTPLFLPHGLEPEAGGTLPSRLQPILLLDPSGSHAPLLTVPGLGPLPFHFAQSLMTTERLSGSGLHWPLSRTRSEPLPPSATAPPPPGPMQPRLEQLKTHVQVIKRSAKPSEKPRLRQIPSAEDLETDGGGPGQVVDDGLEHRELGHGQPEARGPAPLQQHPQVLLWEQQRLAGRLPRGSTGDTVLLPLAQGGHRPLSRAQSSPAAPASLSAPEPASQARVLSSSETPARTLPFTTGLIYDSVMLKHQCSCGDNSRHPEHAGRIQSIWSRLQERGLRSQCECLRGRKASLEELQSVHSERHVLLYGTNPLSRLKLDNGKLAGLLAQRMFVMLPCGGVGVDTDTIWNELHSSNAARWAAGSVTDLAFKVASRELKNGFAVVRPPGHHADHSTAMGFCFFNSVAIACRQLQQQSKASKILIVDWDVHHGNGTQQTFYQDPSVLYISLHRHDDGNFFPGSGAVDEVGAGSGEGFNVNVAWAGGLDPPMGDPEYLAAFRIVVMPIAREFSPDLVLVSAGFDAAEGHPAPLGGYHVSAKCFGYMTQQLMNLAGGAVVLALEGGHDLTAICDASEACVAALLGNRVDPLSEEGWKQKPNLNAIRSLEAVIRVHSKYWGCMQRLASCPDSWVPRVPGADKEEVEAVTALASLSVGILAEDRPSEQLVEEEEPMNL

[7] = target: T2, Heat shock protein HSP90 (Homo sapiens) (UniProt P07900+P08238); test: Inhibition of HSP90 in human H1975 cells assessed as induction of HSP70 expression by Western blot analysis; format: cell-based
How it was run: (§4)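 H1975 cells given DMSO or 0.1-3 μM compound for 24 h, or 1 μM for varying times. HSP70 and HSP90 client proteins detected by Western blot of whole-cell lysates, with GAPDH as internal control. Repeated in at least three independent experiments.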

[8] = target: T2, Heat shock protein HSP90 (Homo sapiens); test: Inhibition of HSP90 in human H1975 cells assessed as downregulation of EGFR protein level by Western blot analysis; format: cell-based; how it was run: as §4
NCI-H1975 [9] = test: Induction of apoptosis in human NCI-H1975 cells assessed as activation of caspase 3 at 0.1 to 3 uM measured after 48 hrs immunoblot analysis; format: functional, cell-based; how it was run: as §3
[10] = target: Polyamine deacetylase HDAC10 (Homo sapiens, UniProt Q969S8); test: Inhibition of human HDAC10 using fluorescent-labelled p53 residues 379 to 382 (RHKKAc) peptide as substrate by fluorescence assay; how it was run: as §2
Polyamine deacetylase HDAC10, sequence (Q969S8 whole entry, the tested form may be a part): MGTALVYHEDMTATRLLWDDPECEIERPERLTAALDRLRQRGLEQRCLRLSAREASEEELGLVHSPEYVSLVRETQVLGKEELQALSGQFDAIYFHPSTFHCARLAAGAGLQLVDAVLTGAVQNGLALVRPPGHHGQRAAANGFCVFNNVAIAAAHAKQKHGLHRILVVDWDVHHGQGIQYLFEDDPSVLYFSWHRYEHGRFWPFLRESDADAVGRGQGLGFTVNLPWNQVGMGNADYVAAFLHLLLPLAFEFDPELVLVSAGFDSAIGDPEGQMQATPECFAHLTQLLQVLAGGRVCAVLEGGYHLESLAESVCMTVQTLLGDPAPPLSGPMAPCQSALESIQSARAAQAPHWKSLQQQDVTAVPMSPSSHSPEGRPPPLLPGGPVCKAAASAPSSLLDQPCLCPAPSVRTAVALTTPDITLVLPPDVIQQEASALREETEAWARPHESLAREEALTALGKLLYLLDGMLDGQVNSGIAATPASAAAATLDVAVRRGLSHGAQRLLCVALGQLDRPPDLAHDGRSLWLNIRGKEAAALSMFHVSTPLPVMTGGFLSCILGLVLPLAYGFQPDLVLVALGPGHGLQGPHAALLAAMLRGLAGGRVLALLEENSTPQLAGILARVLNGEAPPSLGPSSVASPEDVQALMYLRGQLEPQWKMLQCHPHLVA

[11] = target: Protein deacetylase HDAC6 (Homo sapiens, UniProt Q9UBN7); test: Inhibition of recombinant human N-terminal GST-tagged HDAC6 (1 to 1125 residues) expressed in baculovirus infected insect cells using RHK-K(Ac)-AMC as substrate after 90 mins by fluorimetry analysis; how it was run: as §2
Histone deacetylase 5 = Histone deacetylase 5 (Homo sapiens, UniProt Q9UQL6); test: Inhibition of recombinant human C-terminal His-fusion tagged HDAC5 (657 to 1123 residues) expressed in baculovirus infected insect cells using Boc-K(Ac)-AMC as substrate after 60 mins by fluorimetry analysis; how it was run: as §2
NCI-H1975 [12] = test: Inhibition of IFNgamma-induced PD-L1 expression in human NCI-H1975 cells assessed as reduction in PD-L1 expression incubated for 48 hrs by Western blot analysis; format: functional, cell-based
How it was run: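 H1975 cells exposed to IFN-γ 20 ng/ml alone or together with compound at the indicated concentrations for 48 h. Lysates run on 10% reducing SDS-PAGE and transferred to nitrocellulose. Blocked in 5% milk/PBST, probed with mouse anti-PD-L1 for 1 h, HRP goat anti-mouse detected by ECL. β-actin used as loading control.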

NCI-H1975 [13] = test: Induction of apoptosis in human NCI-H1975 cells assessed as activation of PARP at 0.1 to 3 uM measured after 48 hrs immunoblot analysis; format: functional, cell-based; how it was run: as §3
[14] = target: T2, Heat shock protein HSP90 (Homo sapiens); test: Inhibition of HSP90 in human H1975 cells assessed as downregulation of FAK protein level by Western blot analysis; format: cell-based; how it was run: as §4
[15] = target: NAD-dependent protein deacetylase sirtuin-1 (Homo sapiens, UniProt Q96EB6); test: Inhibition of human recombinant N-terminal His-tagged SIRT1 (1 to 747 residues) expressed in Escherichia coli using Ac-RHK-K(Ac)-AMC as substrate after 30 mins in presence of NAD+ by fluorimetry analysis; how it was run: as §2
NAD-dependent protein deacetylase sirtuin-1, sequence (Q96EB6 whole entry, the tested form may be a part): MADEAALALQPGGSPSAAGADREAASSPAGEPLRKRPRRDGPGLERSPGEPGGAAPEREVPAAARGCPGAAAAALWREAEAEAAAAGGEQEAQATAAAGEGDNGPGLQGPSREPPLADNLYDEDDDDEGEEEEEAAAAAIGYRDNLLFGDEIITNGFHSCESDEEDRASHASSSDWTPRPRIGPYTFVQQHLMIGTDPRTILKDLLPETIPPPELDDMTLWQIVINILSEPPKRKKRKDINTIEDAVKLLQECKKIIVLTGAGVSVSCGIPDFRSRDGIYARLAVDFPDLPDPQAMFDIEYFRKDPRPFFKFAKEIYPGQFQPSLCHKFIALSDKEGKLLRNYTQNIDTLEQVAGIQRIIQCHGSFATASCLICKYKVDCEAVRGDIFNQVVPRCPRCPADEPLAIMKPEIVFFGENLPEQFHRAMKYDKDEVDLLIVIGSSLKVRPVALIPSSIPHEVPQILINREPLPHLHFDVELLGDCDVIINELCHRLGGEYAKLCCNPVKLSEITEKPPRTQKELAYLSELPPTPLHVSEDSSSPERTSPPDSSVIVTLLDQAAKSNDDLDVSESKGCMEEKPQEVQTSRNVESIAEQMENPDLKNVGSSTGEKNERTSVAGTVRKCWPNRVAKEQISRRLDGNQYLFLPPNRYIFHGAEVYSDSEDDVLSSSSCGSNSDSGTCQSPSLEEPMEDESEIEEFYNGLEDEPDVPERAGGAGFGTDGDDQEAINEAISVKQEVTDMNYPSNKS

Histone deacetylase 8 = Histone deacetylase 8 (Homo sapiens, UniProt Q9BY41); test: Inhibition of recombinant C-terminal His-fusion tagged and N-terminal Streptavidin2-tagged human HDAC8 (1 to 377 residues) expressed in insect cells using RHK-K(Ac)-AMC as substrate after 60 mins by fluorescence assay; how it was run: as §2
Histone deacetylase 11 = Histone deacetylase 11 (Homo sapiens, UniProt Q96DB2); test: Inhibition of human recombinant N-terminal Streptavidin2-tagged HDAC11 (1 to 347 residues) expressed in baculovirus infected insect cells using Boc-Lys(TFA)-AMC as substrate after 60 mins by fluorescence assay; how it was run: as §2
Histone deacetylase 11, sequence (Q96DB2 whole entry, the tested form may be a part): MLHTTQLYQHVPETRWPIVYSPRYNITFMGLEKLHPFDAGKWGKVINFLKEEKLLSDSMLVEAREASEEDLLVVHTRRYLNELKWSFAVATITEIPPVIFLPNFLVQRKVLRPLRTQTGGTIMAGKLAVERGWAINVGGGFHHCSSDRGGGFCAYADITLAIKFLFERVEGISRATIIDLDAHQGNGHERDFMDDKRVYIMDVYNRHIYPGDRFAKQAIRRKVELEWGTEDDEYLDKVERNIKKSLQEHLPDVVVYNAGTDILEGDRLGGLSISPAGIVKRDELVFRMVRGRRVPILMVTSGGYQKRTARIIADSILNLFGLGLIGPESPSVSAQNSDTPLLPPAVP

| SMILES | Activity (NCI-H1975 [1]) | inhibition [2] | IC50 (Histone deacetylase 2) [µM] | IC50 (Histone deacetylase 4) [µM] | IC50 (Histone deacetylase 3) [nM] | IC50 (Histone deacetylase 1) [µM] | IC50 [3] [nM] | GI50 (NCI-H1975 [4]) [nM] | Activity (NCI-H1975 [5]) | inhibition [6] | IC50 (Histone deacetylase 7) [µM] | inhibition [7] | inhibition [8] | Activity (NCI-H1975 [9]) | IC50 [10] [nM] | IC50 [11] [nM] | IC50 (Histone deacetylase 5) [µM] | inhibition (NCI-H1975 [12]) | Activity (NCI-H1975 [13]) | inhibition [14] | also measured |
| --- | --- | --- | --- | --- | --- | --- | --- | --- | --- | --- | --- | --- | --- | --- | --- | --- | --- | --- | --- | --- | --- |
| CC(C)c1cc(C(=O)N(C)c2ccc(NC(=O)CCCCCCCC(=O)NO)cc2)c(O)cc1O | Active | Dose-dependent effect | 4.91 | > 10 | 1440 | 6.06 | 77.2 | 400 | Active | Dose-dependent effect | 6.4 | Active | Active | Active | > 10000 | 316 | 5.41 | Dose-dependent effect | Active | Active | IC50 [15]: > 10 µM; IC50 (Histone deacetylase 8): 3410 nM; IC50 (Histone deacetylase 11): 1890 nM |
| CC(C)c1cc(C(=O)N(C)c2ccc(NC(=O)CCCCCCC(=O)NO)cc2)c(O)cc1O | Active | Dose-dependent effect | 1.19 | > 10 | 2060 | 1.31 | 153 | 690 | Active | Dose-dependent effect | > 10 | Active | Active | Active | 2670 | 40 | 7.86 | Dose-dependent effect | Active | Active | IC50 [15]: > 10 µM; IC50 (Histone deacetylase 8): 422 nM; IC50 (Histone deacetylase 11): 3610 nM |
